Shown are actives, neighbours in structure and some others; about 2.2% of the full set was active somewhere.
APP 5UTR inh = APP translation inhibition. inhibition, % at 2 µM. AID 1285. SH-SY5Y APP 5'UTR-luciferase reporter, luminescence. 0.82% of 190,000 active;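 active = inhibition above a set limit, derived from the sample mean plus 3 SD, cut at about 45% in these data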
BaF3 tox = reduces parental Ba/F3 cell viability, JAK2V617F counter-screen | CellTiter-Glo ATP luminescence | inhibition, % at 5.6 µM | 1.1% of 220,000 active | AID 1486;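 active = inhibition above a per-campaign cutoff, the mean inhibition of all tested compounds plus 3 SD, cut at about 27% in these data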;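 note: 0% = DMSO wells and 100% = JAK Inhibitor I control wells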
MT stabilizer = microtubule stabilizers in HeLa cells | HeLa tubulin immunostaining HCS, 24 h; share of cells brighter than vehicle mean+2SD | % tubulin-high responders, % at 10 µM | 0.83% of 200,000 active | AID 2205;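 active = plate Z-score above 3 for both tubulin-high and condensed-nucleus cell shares, with cell loss under 80%, at 10 µM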;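 note: anti alpha tubulin signal scored within the nucleus-defined area of each cell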
bCat nuc transl = modulators of beta-catenin nuclear translocation; 0.3% of 190,000 active; HeLa beta-catenin nuclear translocation, immunofluorescence imaging; nuclear translocation activity, % at 5 µM;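 active = nuclear translocation activity above 50% at 5 µM, with a well cell count of 50 or more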;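 note: per-cell ratio of nuclear to cytoplasmic median beta-catenin stain intensity; plate controls were DMSO negative control for no effect and GSK-3 inhibitor IX positive control for full effect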
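Test system: HeLa cells, endogenous beta-catenin; Compound: single 5 µM dose plus 0.02–20 µM confirmation series; Times: compound exposure 24 h at 37°C; Signal: fluorescence imaging of beta-catenin antibody stain plus DAPI; Read-out: % activation, nuclear-to-cytoplasmic median beta-catenin signal ratio per cell.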
Ba/F3 V617F tox = reduce viability of Ba/F3 cells dependent on JAK2V617F; Ba/F3 EpoR-JAK2V617F viability, ATP luminescence; AID 1446; inhibition, % at 5.6 µM; 1.1% of 220,000 active;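 active = inhibition above the campaign mean plus 3 SD over all tested compounds, cut at about 24% in these data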;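 note: cytokine-independent growth of Ba/F3 cells driven by EpoR plus mutant JAK2; 0% = DMSO-treated cells and 100% = JAK inhibitor I control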
IEC-6 cytotox = IEC-6 cytotoxicity, counter-screen for KLF5 inhibitors; luminescence viability; inhibition, % at 5 µM; 0.78% of 290,000 active; AID 1825; in the data active = inhibition above about 22%;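 note: 0% = plate median of test compound wells and 100% = cytotoxic reference compound wells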
* marks the source's active call; other numbers are inactive results; nt = no result given.

SMILES	APP 5UTR inh	BaF3 tox	MT stabilizer	bCat nuc transl	Ba/F3 V617F tox	IEC-6 cytotox
O=C(N/N=C(\c1ccccc1)c1ccccn1)c1cccc([N+](=O)[O-])c1	85.2*	91.2*	3.5	0.4	99.0*	89.0*
Cc1ccc(NC(=O)NC2CCCc3ccccc32)cc1 (stereo not given)	nt	nt	nt	nt	nt	0.1
Cc1cccc(C)c1OCC(=O)N/N=C/c1ccc2c(c1)OCO2	-6.3	0.3	32.1*	82.1*	0.1	3.4
Cc1ccc2c(c1)C(=O)C(=O)N2CCCOc1ccccc1	-0.3	10.0	2.3	0.9	1.7	4.4
O=C(Nc1cccnc1)c1ccc(COc2ccccc2Br)o1	5.0	5.2	25.6*	nt	-1.5	-1.6
CCOCCCNC(=O)c1c(N)n(-c2ccc3c(c2)OCO3)c2nc3ccccc3nc12	nt	59.9*	nt	-0.7	35.7*	21.5
COCCC(=O)N1CCCC(CNS(=O)(=O)c2ccc(OC)cc2)C1 (stereo not given)	5.8	89.7*	2.3	-0.1	0.6	7.0
N=c1ccn(Cc2ccccc2Cl)cc1	24.5	64.8*	1.2	1.2	81.2*	5.1
CN(C)c1ccc(C(=O)N/N=C/c2ccccn2)cc1	nt	nt	nt	nt	nt	1.4
O=c1[nH]nc(-c2ccc(NCCO)c([N+](=O)[O-])c2)c2ccccc12	nt	nt	nt	nt	nt	7.8
Oc1c(CN2CCOCC2)cc(COCc2ccccc2)c2cccnc12	91.8*	1.3	5.5	11.7	1.8	-2.8
COc1ccc(Cl)cc1NC(=O)CSc1nc(N2CCOCC2)nc(N2CCOCC2)n1	nt	nt	nt	nt	nt	4.4
Cc1cc(/C=C2\Sc3ccccc3N2C)cc(C)[n+]1CC1CCCO1 (stereo not given)	-4.3	75.8*	3.9	-3.6	99.9*	11.3
O=C1CCC/C1=C/Nc1ccc(Cl)cc1	-11.7	-0.6	3.7	0.5	-0.9	-4.6
Cc1ccc(Cn2c(-c3nonc3N)nc3ccccc32)cc1	5.9	3.3	5.5	-1.9	2.6	5.7
CCCOc1ccccc1C1CC(=O)NC(C)=C1C(=O)OCC(C)C (stereo not given)	-11.2	3.6	1.8	1.4	1.8	2.8
NC1=NC2(CCCCC2)N(c2cccc(Cl)c2)C(N)=N1	-13.9	70.3*	2.9	nt	68.0*	-2.3
CC(C)C1C(C#N)=C(N)Oc2n[nH]c(-c3cccs3)c21 (stereo not given)	-7.3	10.1	4.5	-6.3	4.9	3.5
CC(C)(C)NC(=O)Cn1nnc(-c2ccc(OCc3c(F)cccc3Cl)cc2)n1	nt	nt	nt	nt	nt	-1.1
NC(=O)c1sc2nc3c(c(-c4ccco4)c2c1N)CCC3	9.9	4.8	3.7	nt	3.7	-17.6
Cc1cc(C(=O)NC2CC2)c2ccccc2n1	-12.8	3.1	3.6	0.7	5.2	5.7
CC(=O)Nc1ccc(NC(=O)/C(Cl)=C/c2ccccc2)cc1	-81.7	93.1*	3.5	-0.3	2.0	7.0
COCC(C)NC(=O)NC1(C(F)(F)F)Oc2ccc(Cl)cc2O1 (stereo not given)	26.4	34.7*	4.6	0.5	37.7*	0.7
CCOc1cccc(N2CCN(CCNC(=O)Nc3ccc(C)cc3)CC2)c1C	nt	nt	nt	nt	nt	1.1
COc1cc(/C=N/NC(=O)C(Cc2c[nH]c3ccccc23)NC(=O)OCC(C)C)cc([N+](=O)[O-])c1OCc1ccccc1 (stereo not given)	-23.7	100.1*	2.7	0.5	95.0*	2.7
SMILES	APP 5UTR inh	BaF3 tox	MT stabilizer	bCat nuc transl	Ba/F3 V617F tox	IEC-6 cytotox
COc1ccc(C)cc1NS(=O)(=O)c1ccc(NC(=O)CN(c2cc([N+](=O)[O-])ccc2C)S(C)(=O)=O)cc1	59.3*	9.2	2.6	-2.0	6.2	7.3
CC(C)C[C@H](NC(=O)c1nc[nH]c1C(=O)N1CCN(C(=O)OC(C)(C)C)CC1)C(=O)OC(C)(C)C	51.7*	-2.6	1.2	2.6	3.1	-4.0
CC(NC(=O)c1cc(S(=O)(=O)N2CCCC2)cn1C)c1ccccc1 (stereo not given)	nt	nt	nt	nt	nt	5.4
CCN(CC)C(=O)c1ccc(COc2ccc(Cl)c(C)c2)o1	nt	nt	nt	nt	nt	0.8
CCCCS(=O)(=O)N1CCCC(C(=O)Oc2ccc(Cl)cc2)C1 (stereo not given)	nt	nt	nt	nt	nt	1.0
CCCCCn1c(Sc2ncccn2)nc2c1c(=O)[nH]c(=O)n2C	64.0*	5.3	2.3	0.9	3.8	8.6
COc1ccc(C(=O)CSc2ccc(-c3ccccc3)nn2)cc1	-8.0	7.2	5.2	-2.3	5.2	1.0
Cc1cc(C)cc(OCc2nc3ncc(Br)cc3[nH]2)c1	-0.1	-1.6	34.4*	nt	-0.8	10.2
COc1ccc2nc3oc(C(=O)N4CCN(c5cccc(C(F)(F)F)c5)CC4)cc3cc2c1	3.0	1.2	12.8*	19.2	-1.1	-6.0
COc1cc2c(cc1OC)CN(C(C)C(=O)N1CCc3ccccc31)CC2 (stereo not given)	1.9	6.2	47.2*	nt	-0.5	0.8
C/C(=N\Nc1ccc(C)c(Cl)c1)c1cccnc1	nt	nt	nt	nt	nt	7.6
CCc1ccc(OCCCCN(C)Cc2ccccc2)cc1	nt	nt	nt	nt	nt	-4.4
O=C1CCC(=O)N1CC(=O)N(c1ccccc1)c1ccccc1	13.0	7.0	3.5	0.9	5.5	1.7
O=C(C[n+]1cc(-c2ccc(Br)cc2)n2c1CCCCC2)c1ccccc1	16.3	49.3*	8.0	4.6	38.2*	-2.3
COc1ccc(N(CC(=O)NCc2ccc(C)cc2)S(=O)(=O)c2c(C)[nH]c(=O)[nH]c2=O)cc1	nt	nt	nt	nt	nt	-2.1
Cc1n[nH]c(=O)nc1NC1CCCCC1	60.2*	2.4	4.2	-1.6	-0.7	-0.1
COc1ccc(Cl)cc1S(=O)(=O)n1cnc2ccccc21	-8.4	1.5	26.4*	1.7	-2.5	-1.7
COc1ccc(OCC(=O)NNC(=O)c2cccc(S(=O)(=O)N(C)C)c2)cc1	50.5*	0.6	8.3	-1.2	-3.7	-7.2
OC(CNCCc1ccc(Cl)cc1)COCc1ccco1 (stereo not given)	1.0	93.6*	3.1	nt	-0.9	-4.4
CCOc1ccc(Cl)cc1S(=O)(=O)n1cnc2ccccc21	10.8	5.9	24.2*	nt	-0.2	7.8
Cc1ccc(Sc2c(CO)c(-c3ccccc3)nn2C)cc1	95.0*	82.4*	5.7	1.2	79.8*	85.7*
O=C(COC(=O)c1ccc(NS(=O)(=O)c2cccs2)cc1O)NCc1ccccc1	-10.8	7.1	23.5*	76.3*	2.1	20.6
CSc1ccccc1C(=O)Nc1cc2c(cc1C(=O)O)OCCCO2	nt	nt	nt	nt	nt	4.9
O=[N+]([O-])c1ccccc1N/N=C/c1c[nH]c2ccccc12	-173.3	3.7	1.6	nt	-0.2	15.8
Clc1cccc(CN2CCN(Cc3ccco3)CC2)c1	nt	nt	nt	nt	nt	0.9
